Activity calls are given as the source filed them. No cut-off for these calls is given here.
What was measured:
[1] = system: Mus musculus; assay: Effect on 8-OH-DPAT-induced hypothermia in Swiss albino mouse assessed as change in rectal body temperature at 10 mg/kg, ip pretreated with compound for 45 mins followed by 8-OH-DPAT challenge and measured after 60 min by thermometer (reference value: -0.66 to -0.5 degreeC); type: functional, organism-based; conditions: time 105.0 min
[2] = Effect on body temperature in Swiss Albino mouse assessed as rectal body temperature at 20 mg/kg, ip measured after 60 mins by thermometer (reference value: 0.33 to 0.61 degreeC); type: ADME, organism-based; conditions: in vivo, 1 h
[3] = system: Mus musculus; assay: Effect on 8-OH-DPAT-induced hypothermia in Swiss albino mouse assessed as change in rectal body temperature at 20 mg/kg, ip pretreated with compound for 45 mins followed by 8-OH-DPAT challenge and measured after 30 min by thermometer (reference value: -1.36 to -1.12 degreeC); type: functional, organism-based; conditions: time 75.0 min
[4] = system: Mus musculus; assay: Effect on 8-OH-DPAT-induced hypothermia in Swiss albino mouse assessed as change in rectal body temperature at 20 mg/kg, ip pretreated with compound for 45 mins followed by 8-OH-DPAT challenge and measured after 15 min by thermometer (reference value: -1.82 to -1.66 degreeC); type: functional, organism-based; conditions: time 60.0 min
[5] = Effect on body temperature in Swiss Albino mouse assessed as rectal body temperature at 10 mg/kg, ip measured after 60 mins by thermometer (reference value: 0.33 to 0.61 degreeC); type: ADME, organism-based; conditions: in vivo, 1 h
[6] = system: Mus musculus; assay: Effect on 8-OH-DPAT-induced hypothermia in Swiss albino mouse assessed as change in rectal body temperature at 10 mg/kg, ip pretreated with compound for 45 mins followed by 8-OH-DPAT challenge and measured after 45 min by thermometer (reference value: -1.04 to -0.78 degreeC); type: functional, organism-based; conditions: time 90.0 min
[7] = system: Mus musculus; assay: Antipsychotic activity in Swiss Albino mouse assessed as inhibition of apomorphine-induced climbing behaviour at 10 mg/kg, ip administered 30 mins prior to APO challenge and measured after 30 mins; type: functional, organism-based; conditions: time 60.0 min
Method in brief: (§1)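 Male Albino Swiss mice received compound i.p. (10 mg/kg in 1% Tween 80) 30 min before the test and apomorphine 2.5 mg/kg s.c. 10 min before the test. Each mouse was placed in a cage with a metal grid and scored positive when all four paws were on the grid. Blinded observation every 10 min to 60 min, then at 120 min. n=8, Fisher's exact test with Yates' correction.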

[8] = system: Mus musculus; assay: Antipsychotic activity Swiss Albino mouse assessed as inhibition of DOI-induced head twitching by measuring number of episodes at 2.5 mg/kg, ip administered 30 mins prior to DOI stimulation (reference value: 19.63 to 19.88); type: functional; conditions: 0.5 h
Method in brief: (§2)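 Male Albino Swiss mice (24–28 g) were habituated to sawdust-lined cages 20 min before the first treatment. Compounds were suspended in 1% aqueous Tween 80 and given i.p. 30 min before (±)-DOI, 2.5 mg/kg i.p. in aqueous solution. Head twitches were counted blind over 20 min, n=8 per group, mean ± SEM, one-way ANOVA with Dunnett's test.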

[9] = system: Mus musculus; assay: Effect on 8-OH-DPAT-induced hypothermia in Swiss albino mouse assessed as change in rectal body temperature at 10 mg/kg, ip pretreated with compound for 45 mins followed by 8-OH-DPAT challenge and measured after 15 min by thermometer (reference value: -1.82 to -1.66 degreeC); type: functional, organism-based; conditions: time 60.0 min
[10] = system: Mus musculus; assay: Antipsychotic activity Swiss Albino mouse assessed as inhibition of DOI-induced head twitching by measuring number of episodes at 0.625 mg/kg, ip administered 30 mins prior to DOI stimulation (reference value: 19.63 to 19.88); type: functional; conditions: 0.5 h; method in brief: as §2
[11] = system: Mus musculus; assay: Antipsychotic activity in Swiss Albino mouse assessed as inhibition of apomorphine-induced climbing behaviour at 10 mg/kg, ip administered 30 mins prior to APO challenge and measured after 40 mins; type: functional, organism-based; conditions: time 70.0 min; method in brief: as §1
[12] = system: Mus musculus; assay: Antipsychotic activity in Swiss Albino mouse assessed as inhibition of apomorphine-induced climbing behaviour at 10 mg/kg, ip administered 30 mins prior to APO challenge and measured after 60 mins; type: functional, organism-based; conditions: time 90.0 min; method in brief: as §1

SMILES: O=C(NC1CC2CCC(C1)N2Cc1cccc(Br)c1)c1ccc2ccccc2c1 (stereo unspecified)
- deltaT [1]: -0.72 °C
- deltaT [2]: 0.49 °C
- deltaT [3]: -1.37 °C
- deltaT [4]: -1.42 °C
- deltaT [5]: 0.76 °C
- deltaT [6]: -1 °C
- inhibition [7]: Active
- Activity [8]: 14.5
- deltaT [9]: -1.32 °C

SMILES: O=C(NC1CC2CCC(C1)N2Cc1cccc(F)c1)c1ccc2ccccc2c1 (stereo unspecified)
- deltaT [1]: -0.78 °C
- deltaT [2]: 0.43 °C
- deltaT [3]: -1.83 °C
- Activity [10]: 17.38
- deltaT [4]: -1.67 °C
- deltaT [5]: 0.53 °C
- deltaT [6]: -0.97 °C
- inhibition [11]: Active
- Activity [8]: 11.38
- deltaT [9]: -1.6 °C

SMILES: O=C(NC1CC2CCC(C1)N2Cc1ccc(F)cc1)c1ccc2ccccc2c1 (stereo unspecified)
- deltaT [1]: -0.73 °C
- deltaT [2]: 0.46 °C
- deltaT [3]: -1.6 °C
- inhibition [12]: Active
- Activity [10]: 17.63
- deltaT [4]: -1.62 °C
- deltaT [5]: 0.5 °C
- deltaT [6]: -0.92 °C
- Activity [8]: 5.75
- deltaT [9]: -1.55 °C

SMILES: O=C(NC1CC2CCC(C1)N2Cc1cccc(Cl)c1)c1ccc2ccccc2c1 (stereo unspecified)
- deltaT [1]: -0.67 °C
- deltaT [2]: 0.41 °C
- deltaT [3]: -2.22 °C
- deltaT [4]: -2.12 °C
- deltaT [5]: 1 °C
- deltaT [6]: -0.85 °C
- Activity [8]: 17.25
- deltaT [9]: -1.03 °C

SMILES: Cc1cccc(CN2C3CCC2CC(NC(=O)c2ccc4ccccc4c2)C3)c1 (stereo unspecified)
- deltaT [1]: -0.05 °C
- deltaT [2]: 0.47 °C
- deltaT [3]: -2.08 °C
- deltaT [4]: -1.9 °C
- deltaT [5]: 0.73 °C
- deltaT [6]: -0.48 °C
- inhibition [7]: Active
- Activity [8]: 13
- deltaT [9]: -0.7 °C
